The test system of data set [1] is 921. Kind of data set: Inhibition of cell invasion in human 921 cells at 5 to 15 uM incubated for 48 hrs by transwell assay. The class given is functional, cell-based. The note with it: dose 5-15 µM. Summed up: (§1)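 92.1 or MP41 cells (1 × 10⁴/well) seeded in serum-free medium in the upper transwell chamber, with 20% FBS medium below. Left overnight, then treated 48 h. Non-migrated cells swabbed off; cells on the lower side stained with crystal violet 30 min and counted by light microscopy (×40 for migration, ×100 for invasion). Mean ± SD, n = 3.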

In data set [2] the test system is MP41. Put plainly: Inhibition of cell migration in human MP41 cells at 15 uM incubated for 48 hrs by transwell migration assay. Type of data set: functional, cell-based. In outline:
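Transwell migration: 92.1 and MP41 cells (RPMI-1640, 10% FBS) seeded 1 × 10⁴/well in upper chamber in serum-free medium, 20% FBS medium below; overnight at 37 °C, then compound for 48 h. Non-migrated cells swabbed off; lower cells crystal violet-stained 30 min, counted by light microscopy. Mean SD of three independent experiments.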

Data set [3] deals with GNAQ/GNA11 (Homo sapiens) (UniProt P50148+P29992). Put plainly: Inhibition of Galphaq/11 (unknown origin) expressed in HEK293 cells cotransfected with AT1R assessed as inhibition of Ang-II induced calcium release at 100 uM preincubated for 30 mins followed by Ang-II addition by Fluo-4AM dye based fluorescence assay. Type of data set: cell-based. Summed up:
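HEK293 cells transfected with AT₁R, washed in HBSS with 0.1% BSA and loaded with Fluo-4 AM for 1 h at 37 °C. Washed, then pretreated with compound at 100 μM for 30 min. AngII at varying concentrations added 20 s into the fluorescence recording. Mean ± SD, n = 3.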

The nature of data set [4]: Toxicity in nude BALB/c mouse xenografted with human MP41 cells assessed as morphological changes in kidney tissue at 10 to 30 mg/kg, ip administered once daily for 21 days and measured every 3 days by HE staining based assay. The note with it: in vivo, 504 h, dose 10-30 mg/kg, time 21 day. Type of data set: organism-based. Summed up:
(§2)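 Nude BALB/c mice bearing serially passaged MP41 tumour slices (tertiary recipients, n = 8/group, randomized) dosed ip daily for 21 days at 10 or 30 mg/kg/d or vehicle. Body weight monitored every 3 days. Tissues collected at sacrifice, fixed in 4% paraformaldehyde 24 h, paraffin-embedded, H&E stained, viewed at ×100.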
(Xenograft models place foreign cells or tissue in a host animal.)

Data set [5] can be described thus: Half life in ICR mouse at 30 mg/kg, po measured upto 24 hrs by LC-MS/MS analysis. The note with it: in vivo. The class given is ADME, organism-based. Summed up:
(§3)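 Single dose in male ICR mice, 10 mg/kg iv or 30 mg/kg po, dissolved in 5% DMSO/95% saline. Blood drawn by catheter at 0, 5, 15, 30 min and 1, 2, 4, 6, 8, 24 h. Plasma spun 6800g 6 min at 2−8 °C, stored −80 °C, quantified by LC−MS/MS. Noncompartmental parameters, mean ± SD, n = 6.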

Data set [6] in a line: Toxicity in nude BALB/c mouse xenografted with human MP41 cells assessed as effect on body weight at 10 to 30 mg/kg, ip administered once daily for 21 days and measured every 3 days. The class given is organism-based. The note with it: in vivo, 504 h, dose 10-30 mg/kg, time 21 day. Summed up: as §2
Data set [7] is described as follows: Cmax in ICR mouse at 10 mg/kg, iv measured upto 24 hrs by LC-MS/MS analysis. The class given is ADME, organism-based. The arrangement: route intravenous, dose 10 mg/kg, time <=24. The note with it: in vivo. Summed up:
as §3

Data set [8] is described as follows: Induction of apoptosis in human 921 cells assessed as necrotic cells at 15 uM after 48 hrs by Annexin-V-FITC/propidium iodide staining based flow cytometry (reference value: 0.26%). Type of data set: functional.
Data set [9] can be described thus: Induction of apoptosis in human 921 cells assessed as viable cells at 5 uM after 48 hrs by Annexin-V-FITC/propidium iodide staining based flow cytometry (reference value: 93.8%). Type of data set: functional. Conditions: read-out: Activity.
Data set [10] in a line: Oral bioavailability in ICR mouse at 30 mg/kg measured upto 24 hrs by LC-MS/MS analysis. Conditions: in vivo. The class given is ADME, organism-based. Summed up:
(§4)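 Single-dose PK in male ICR mice (n = 6): 10 mg/kg iv or 30 mg/kg po, vehicle 5% DMSO/95% saline. Blood (30 μL) by catheter at 0, 5, 15, 30 min and 1, 2, 4, 6, 8, 24 h; plasma by centrifugation, stored −80 °C, measured by LC–MS/MS. Parameters from noncompartmental analysis, mean SD.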

Data set [11] deals with MP41. Put plainly: Inhibition of cell invasion in human MP41 cells at 5 to 15 uM incubated for 48 hrs by transwell assay. Type of data set: functional, cell-based. The note with it: dose 5-15 µM. In outline:
as §1

Data set [12] is described as follows: Induction of apoptosis in human MP41 cells assessed as viable cells at 30 uM after 48 hrs by Annexin-V-FITC/propidium iodide staining based flow cytometry (reference value: 93.6%). The class given is functional. The note with it: read-out: Activity. In general terms: In flow cytometry, cells or beads pass a laser one at a time.
Data set [13] can be described thus: Antitumor activity against human MP41 cells xenografted in nude BALB/c mouse assessed as tumor growth inhibition at 30 mg/kg, ip administered for once daily for 21 days and measured every 3 days. The class given is functional. The note with it: 504 h, time 21 day, read-out: TGI. Summed up:
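MP41 tumours were passaged subcutaneously mouse-to-mouse in nude BALB/c mice (6−8 weeks, 20−25 g). Tertiary recipients randomized, n = 8/group, given 10 or 30 (mg/kg)/d ip or vehicle for 21 days. Tumour size (V = A × B² × π/6, caliper) and body weight taken every 3 days; tumours excised and weighed on day 22. TGI computed versus the vehicle group.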

Data set [14] is described as follows: Induction of apoptosis in human MP41 cells assessed as late apoptotic cells at 30 uM after 48 hrs by Annexin-V-FITC/propidium iodide staining based flow cytometry (reference value: 3.28%). The class given is functional.
Data set [15] can be described thus: AUC(0 to t) in ICR mouse at 30 mg/kg, po measured upto 24 hrs by LC-MS/MS analysis. Type of data set: ADME, organism-based. Set-up: route oral, dose 30 mg/kg, time <=24. Conditions: in vivo. In outline: as §3
In data set [16] the test system is 921. Kind of data set: Inhibition of cell migration in human 921 cells at 15 uM incubated for 48 hrs by transwell migration assay. Type of data set: functional, cell-based. Summed up:
as §1

A short description of data set [17]: Induction of apoptosis in human MP41 cells assessed as late apoptotic cells at 15 uM after 48 hrs by Annexin-V-FITC/propidium iodide staining based flow cytometry (reference value: 3.28%). The class given is functional.
Data set [18] is described as follows: Tmax in ICR mouse at 30 mg/kg, po measured upto 24 hrs by LC-MS/MS analysis. Type of data set: ADME, organism-based. Conditions: in vivo. Summed up:
as §4

Data set [19] in a line: MRT(0 to t) in ICR mouse at 30 mg/kg, po measured upto 24 hrs by LC-MS/MS analysis. The class given is ADME, organism-based. Conditions: in vivo. In outline:
as §4

The test system of data set [20] is 921. Put plainly: (§5) Antiproliferative activity against human 92.1 cells assessed as inhibition of cell growth after 72 hrs by CCK8 assay. The class given is functional, cell-based. In outline:
(§6)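 92.1 or MP41 cells in RPMI-1640 with 10% FBS were seeded at 3 × 10³ cells/well. Exposed to serial concentrations for 72 h at 37 °C, 5% CO₂. CCK-8 added for 1−4 h, absorbance read at 450 nm. IC₅₀ from concentration−response curve fit, mean ± SD.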
For orientation: Tetrazolium assays rely on reduction of a dye to a coloured formazan, in cell work by metabolically active cells.

Data set [21] can be described thus: as §5. Type of data set: functional, cell-based. Conditions: Homo sapiens, 921, 72 h. Summed up:
as §6

A short description of data set [22]: Toxicity in nude BALB/c mouse xenografted with human MP41 cells assessed as morphological changes in spleen tissue at 10 to 30 mg/kg, ip administered once daily for 21 days and measured every 3 days by HE staining based assay. The note with it: in vivo, 504 h, dose 10-30 mg/kg, time 21 day. Type of data set: organism-based. In outline:
as §2

SMILES strings stand for the structures. The source made the active and inactive calls. The calls are words filed in the database; no cut-off is given here.

Turning to `CC[C@@H](C)[C@H](N)C(=O)N1CCn2cc(-c3ccccc3)nc2[C@@H]1CC1CCCCC1`, the inhibition entry in the data set on 921 [1], with MP41 [2], in the data set on MP41 [11] and in the data set with 921 [16] was “Active” in each case. Also, the result in [3] was Active. For the same molecule, the Activity entry in [4] was “Non-Toxic”; in data set [6], “Non-Toxic”; in data set [8], 0.36%; in data set [14], 6.16%; in [17], 4.42%; with 921 [20] it was “Dose-Dependent Effect”. Further, the Activity entry in [22] is on record as “Non-Toxic”. The molecule also showed a half-life in data set [5] of 1.41 h. The molecule further came in with a Cmax in data set [7] of 2610 ng/mL. For the same molecule, the viability at 5 µM in data set [9] is 90.1%. This molecule returned a bioavailability in data set [10] of 92.6%. The viability at 30 µM in data set [12] was found to be 75.7%. Besides, in data set [13], the inhibition in vivo at 30 mg/kg is 99%. For the same molecule, in data set [15], the exposure AUC(0-t) at 24 h was determined as 5940 ng·h/mL. In [18], the Tmax was 0.42 h. This molecule also came in with an MRT last at 24 h in data set [19] of 1.88 h. The IC50 in data set [21] was 10.1 µM.

Broadly, the half-life is the time in which the quantity being followed falls by half. A lower half-life goes with rapid decline. Broadly, the Cmax is the highest concentration seen after dosing. Broadly, the bioavailability is the share of a dose that reaches the circulation, judged against a reference dose that is usually intravenous. For orientation: AUC(0-t) means the area under the concentration-time curve up to a stated or last time point. Usually Tmax stands for the time at which the peak concentration occurs. Broadly, the MRT last is the average time that molecules of a dose stay in the body. As a reminder, the IC50 is the point on the concentration scale where inhibition reaches its midpoint.

(Values after ChEMBL document CHEMBL4808167, “Design, Synthesis, and Evaluation of Small Molecule Gαq/11 Protein Inhibitors for the Treatment of Uveal Melanoma” (J Med Chem, 2021).)
